Measurements from ChEMBL document CHEMBL1124565, “Synthesis and receptor affinities of some conformationally restricted analogues of the dopamine D1 selective ligand (5R)-8-chloro-2,3,4,5-tetrahydro-3-methyl-5-phenyl- 1H-3-benzazepin-7-ol” (J Med Chem, 1989).

biological target: T1, D(1A) dopamine receptor (Rattus norvegicus, UniProt P18901); assay: Inhibition of [3H]SCH-23390 binding to rat striatal homogenate dopamine receptor D1
Outline: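 Pooled striatal membranes from male Sprague-Dawley rats (150-250 g), washed twice by homogenization/centrifugation (20000g, 10 min) in 50 mM Tris-HCl pH 7.4, final buffer adding 120 mM NaCl, 5 mM CaCl2, 1 mM MgCl2. Test agents at various concentrations compete with [3H]SCH 23390; triplicate, 37 °C for 20 min, rapid GF/B filtration, liquid scintillation counting.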

T1 sequence (P18901 whole entry): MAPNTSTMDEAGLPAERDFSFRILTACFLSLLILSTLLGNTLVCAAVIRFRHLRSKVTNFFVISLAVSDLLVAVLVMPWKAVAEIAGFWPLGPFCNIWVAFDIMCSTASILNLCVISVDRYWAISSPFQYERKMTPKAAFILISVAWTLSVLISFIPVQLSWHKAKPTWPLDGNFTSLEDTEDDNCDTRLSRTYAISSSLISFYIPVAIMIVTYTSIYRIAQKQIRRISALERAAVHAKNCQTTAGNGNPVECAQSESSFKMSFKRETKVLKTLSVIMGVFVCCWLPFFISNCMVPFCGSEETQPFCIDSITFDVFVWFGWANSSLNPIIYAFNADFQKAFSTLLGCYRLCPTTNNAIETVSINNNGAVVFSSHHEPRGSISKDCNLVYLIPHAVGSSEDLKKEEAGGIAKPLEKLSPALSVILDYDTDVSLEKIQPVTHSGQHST

Row | SMILES | Ki [nM]
1 | COc1cc2c(cc1O)[C@H]1c3ccccc3CC[C@@H]1N(C)CC2 | 23.6
2 | CN1CCc2cc(Cl)c(O)cc2[C@H]2c3ccccc3CC[C@H]21 | 898
3 | COc1cc2c(cc1O)[C@@H]1c3ccccc3CC[C@@H]1N(C)CC2 | 4200
4 | COc1cc2c(cc1O)CCN(C)[C@H]1CCc3ccccc3[C@H]21 | 1660
5 | CN1CCc2ccc(O)cc2[C@H]2c3ccccc3CC[C@@H]21 | 72.6
6 | COc1cc2c(cc1O)CCN(C)[C@H]1CCc3ccccc3[C@@H]21 | 24400
7 | CN1CCc2cc(Cl)c(O)cc2[C@@H]2c3ccccc3CC[C@@H]21 | 513
8 | Cc1cc2c(cc1O)[C@H]1c3ccccc3CC[C@@H]1N(C)CC2 | 7.1
9 | CN1CCc2cc(Cl)c(O)cc2[C@@H]2c3ccccc3CC[C@H]21 | 531
10 | CN1CCc2cc(Cl)c(O)cc2[C@@H]2c3ccccc3CC[C@@H]21 (relative stereo) | 474
11 | CN1CCc2cc(Cl)c(O)cc2C2c3ccccc3CCC21 (trans isomer) | 3.3
12 | CN1CCc2cc(Cl)c(O)cc2[C@H]2c3ccccc3CC[C@@H]21 [ECOPIPAM] | 1.9

biological target: T1, D(1A) dopamine receptor; assay: In vitro affinity of compound towards dopamine (D1) receptor was determined by measuring their ability to displace [3H]SCH-23,390 from rat striatal homogenates

Row | SMILES | Ki [nM]
13 | CN1CCc2cc(O)c(O)cc2[C@@H]2c3ccccc3CC[C@@H]21 | 1730
14 | CN1CCc2cc(O)c(O)cc2[C@H]2c3ccccc3CC[C@@H]21 | 68

biological target: T2, D(2) dopamine receptor (Rattus norvegicus, UniProt P61169); assay: In vitro affinity of compound towards Dopamine receptor D2 was determined by measuring their ability to displace [3H]spiperone from rat striatal homogenates
Outline: (§1)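 Striatum from male Sprague-Dawley rats (150-250 g), homogenized in ice-cold 50 mM Tris-HCl pH 7.4, centrifuged 20000g 10 min twice, resuspended in Tris buffer with 120 mM NaCl, 5 mM CaCl2, 1 mM MgCl2. Competition against [3H]spiperone (final approximately 0.3 nM), triplicate tubes, 37 °C 20 min, vacuum filtration over GF/B with ice-cold buffer rinses, scintillation counting.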

T2 sequence (P61169 whole entry): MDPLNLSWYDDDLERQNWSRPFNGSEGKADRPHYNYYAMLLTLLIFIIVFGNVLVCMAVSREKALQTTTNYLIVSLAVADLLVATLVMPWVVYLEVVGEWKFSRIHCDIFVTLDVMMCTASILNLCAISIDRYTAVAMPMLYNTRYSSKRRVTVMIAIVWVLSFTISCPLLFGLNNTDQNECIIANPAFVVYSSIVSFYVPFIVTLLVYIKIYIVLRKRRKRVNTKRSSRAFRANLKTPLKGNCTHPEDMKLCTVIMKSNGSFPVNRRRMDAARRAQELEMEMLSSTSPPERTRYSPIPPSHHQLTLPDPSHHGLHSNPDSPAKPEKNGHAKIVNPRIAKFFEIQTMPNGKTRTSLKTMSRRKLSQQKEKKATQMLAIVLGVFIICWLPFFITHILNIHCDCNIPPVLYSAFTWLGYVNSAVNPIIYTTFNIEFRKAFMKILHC

Row | SMILES | Ki [nM]
15 | CN1CCc2cc(O)c(O)cc2[C@@H]2c3ccccc3CC[C@@H]21 | > 100000
16 | CN1CCc2cc(O)c(O)cc2[C@H]2c3ccccc3CC[C@@H]21 | 2410

biological target: T2, D(2) dopamine receptor; assay: Displacement of [3H]spiperone from rat striatal homogenate dopamine receptor D2; outline: as §1

Row | SMILES | Ki [nM]
17 | COc1cc2c(cc1O)[C@H]1c3ccccc3CC[C@@H]1N(C)CC2 | 2480
18 | COc1cc2c(cc1O)[C@@H]1c3ccccc3CC[C@@H]1N(C)CC2 | > 100000
19 | COc1cc2c(cc1O)CCN(C)[C@H]1CCc3ccccc3[C@H]21 | 6400
20 | CN1CCc2ccc(O)cc2[C@H]2c3ccccc3CC[C@@H]21 | 7870
21 | COc1cc2c(cc1O)CCN(C)[C@H]1CCc3ccccc3[C@@H]21 | > 100000
22 | Cc1cc2c(cc1O)[C@H]1c3ccccc3CC[C@@H]1N(C)CC2 | 1510
